The values below come from ChEMBL document CHEMBL1128286, “Lipophilic, acid-stable, adenosine deaminase-activated anti-HIV prodrugs for central nervous system delivery. 2. 6-Halo and 6-alkoxy prodrugs of 2'-beta-fluoro-2',3'-dideoxyinosine” (J Med Chem, 1995).

Some results are limits rather than exact numbers.

Series [1] addresses T1, Adenosine deaminase (Bos taurus) (UniProt P56658).
T1 sequence (whole entry): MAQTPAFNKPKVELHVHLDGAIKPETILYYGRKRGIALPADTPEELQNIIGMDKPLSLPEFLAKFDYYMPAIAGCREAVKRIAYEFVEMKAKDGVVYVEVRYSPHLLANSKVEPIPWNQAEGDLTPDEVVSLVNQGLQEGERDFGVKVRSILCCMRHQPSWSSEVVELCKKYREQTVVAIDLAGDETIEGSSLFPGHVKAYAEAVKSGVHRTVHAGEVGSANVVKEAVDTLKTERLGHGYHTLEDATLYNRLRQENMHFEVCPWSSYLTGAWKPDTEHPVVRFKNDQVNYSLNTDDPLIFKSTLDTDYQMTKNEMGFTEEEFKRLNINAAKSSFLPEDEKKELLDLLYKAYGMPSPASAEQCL
The experiment in a line: Relative Adenosine deaminase hydrolysis rate was determined in vitro by appearance of the F-ddI […] on isolated enzyme. An outline of the steps:
(§1)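 Calf intestinal mucosa ADA, 0.05–1.0 unit, incubated with 50 µM substrate in pH 7.4, 0.01 M phosphate buffer at 37 °C. Timed aliquots quenched with water plus dCF and heated 1 min at 95 °C. Substrate loss and F-ddI formation followed by HPLC and fitted as exponential decay or association. Rate per unit ADA normalized to F-ddA.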

Series [2] relates to PBMC. The experiment in a line: % protection was determined as the percent reduction in HIV p24 Gag protein production using PHA/PBM system at 20 uM concentration. The series is classed as functional, Homo sapiens. The gist of the method: (§2)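 PBMs from an HIV-seronegative donor, PHA-stimulated 3 days before drug addition, preincubated 2 h with compound, then infected with 250 TCID50 HIV-1 ERS104pre. Cultured at 37 °C in complete medium (15% FCS) with rIL-2. Day-8 supernatant p24 Gag measured by RIA; % protection is the reduction versus infected untreated controls. Quadruplicate.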

The target of series [3] is T1, Adenosine deaminase (Bos taurus). Kind of series: Relative Adenosine deaminase hydrolysis rate was determined in vitro by disappearance of the substrate […] on isolated enzyme. The gist of the method: as §1
Series [4] in a line: Half life period was determined, at pH 1.0. Format: ADME. An outline of the steps: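 Nucleoside (1.0 mM aqueous stock, diluted 1:20) incubated in pH 1.0 HCl/KCl buffer at 37 °C. Timed aliquots diluted into pH 7.4 phosphate buffer and quantified by isocratic C18 HPLC (15% CH3CN in pH 7.0, 0.01 M phosphate). Data fitted to first-order exponential decay or association.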
For series [5], the system named is PBMC. The experiment in a line: % protection was determined as the percent reduction in HIV p24 Gag protein production using PHA/PBM system at 5 uM concentration. Format: functional, Homo sapiens. The gist of the method:
as §2

Series [6] has as its system PBMC. The experiment in a line: Anti-HIV activity measured as the ability to inhibit HIV -1 p24 Gag protein production, using PHA/PBM system. As to conditions: Homo sapiens. Format: functional, cell-based. The gist of the method: as §2
Series [7] relates to PBMC. Kind of series: % protection was determined as the percent reduction in HIV p24 Gag protein production using PHA/PBM system at 10 uM concentration. Format: functional, Homo sapiens. The gist of the method:
as §2

Series [8] relates to PBMC. Kind of series: % protection was determined as the percent reduction in HIV p24 Gag protein production using PHA/PBM system at 40 uM concentration. Format: functional, Homo sapiens. The gist of the method:
as §2

Series [9] relates to PBMC. Kind of series: % protection was determined as the percent reduction in HIV p24 Gag protein production using PHA/PBM system at 80 uM concentration. Format: functional, Homo sapiens. The gist of the method:
as §2

Series [10] can be described thus: Partition coefficient (logP). As to conditions: octanol/water. The series is classed as physicochemical. An outline of the steps: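 Octanol/pH 7.0 buffer partition coefficient measured by microscale shake-flask, with HPLC quantification of both phases. Run in triplicate; mean ± SD of three determinations.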
A short description of series [11]: Half-life time was determined. Format: ADME.
The test system of series [12] is PBMC. The experiment in a line: % protection was determined as the percent reduction in HIV p24 Gag protein production sing PHA/PBM system at 80 uM concentration. The series is classed as functional, Homo sapiens. An outline of the steps:
as §2

With `OCC1CC(F)C(n2cnc3c(F)ncnc32)O1` (stereo unspecified), the figures for the Activity in [1] and in series [3] were 233 and 202, respectively. Further, the Protection amounted to 97% in the series on PBMC [2]; 58% in the series with PBMC [5]; 83% in the series on PBMC [7]; 99% with PBMC [8]; 99% in the series on PBMC [9]. In addition, the half-life (usually how long it takes for the measured level to halve) in series [4] is 0.54 h. For the same molecule, in the series on PBMC [6], the concentration for half-maximal inhibition (IC50) (as a rule, the concentration at which inhibition is half-maximal) was less than 5 µM. Further, the logP (as a rule, the decadic logarithm of the partition coefficient of the neutral form, usually between octanol and water) in [10] was found to be 0.056.

As to `OCC1CC(F)C(n2cnc3c(O)ncnc32)O1` (stereo unspecified), the Protection is given as 89% in the series with PBMC [2]; 54% in the series with PBMC [5]; 61% in the series with PBMC [7]; 97% with PBMC [8]; 98% in the series with PBMC [9]. This molecule also had a half-maximal inhibitory concentration (IC50) in the series with PBMC [6] of less than 5 µM.

For the molecule `OCC1CC(F)C(n2cnc3c(Br)ncnc32)O1` (stereo unspecified), the values for the Activity in series [1] and in [3] were 1.5 and 1.7, respectively. The molecule further gave a half-life in series [11] of 48.5 h. The Protection was found to be 90% in the series with PBMC [2]; 31% with PBMC [5]; 71% with PBMC [7]; 97% in the series on PBMC [8]; 99% in the series on PBMC [9]. The same molecule showed a 50% inhibitory concentration (IC50) with PBMC [6] of 6.5 µM. This molecule also had a logP in series [10] of 0.443.

With `OCC1CC(F)C(n2cnc3c(Cl)ncnc32)O1` (stereo unspecified), the Activity was 1.6 in series [1] and 2 in series [3]. In series [11], the half-life was 91.7 h. Further, the Protection with PBMC [2] turned out to be 92%; in the series on PBMC [12], 98%; in the series with PBMC [5], 40%; with PBMC [7], 70%; in the series on PBMC [8] it was 97%. The same molecule gave a half-maximal inhibitory concentration (IC50) in the series on PBMC [6] of 5.9 µM.

In series [11], `CCOc1ncnc2c1ncn2C1OC(CO)CC1F` (stereo unspecified) had a half-life of 29.2 h. Further, the Protection is reported as 58% in the series on PBMC [2]; 32% in the series with PBMC [5]; 39% with PBMC [7]; 79% in the series on PBMC [8]; 93% in the series on PBMC [9]. For the same molecule, the Activity in [3] was found to be 0.008. Moreover, the IC50 in the series with PBMC [6] amounted to 14.1 µM. Further, in series [10], the lipophilicity (logP) is 0.803.

In turn, `Cc1cn([C@H]2C[C@H](N=[N+]=[N-])[C@@H](CO)O2)c(=O)[nH]c1=O` [ZIDOVUDINE] gave a logP in series [10] of 0.052.

Consider `COc1ncnc2c1ncn2C1OC(CO)CC1F` (stereo unspecified), for which the Activity in series [1] came to 0.64; in series [3], 0.63. In series [11], this molecule had a half-life of 29.6 h. Besides, the Protection is 49% with PBMC [2]; 18% in the series on PBMC [5]; 35% in the series on PBMC [7]; 75% in the series on PBMC [8]; 92% in the series on PBMC [9]. Inhibition in the series with PBMC [6] was half-maximal at 20 µM (IC50). The molecule also yielded a logP in [10] of 0.245.

`OCC1CC(F)C(n2cnc3c(I)ncnc32)O1` (stereo unspecified): the Activity stood at 0.21 in series [1] and 0.28 in series [3]. For the same molecule, the half-life in series [11] was 20.9 h. For the same molecule, the Protection came to 81% in the series with PBMC [2]; 27% with PBMC [5]; 45% in the series with PBMC [7]; 96% in the series on PBMC [8]; 96% in the series with PBMC [9]. Moreover, the midpoint of inhibition with PBMC [6], the IC50, lay at 10.4 µM. In addition, the logP in [10] was 0.627.

On to `O=c1[nH]cnc2c1ncn2[C@H]1CC[C@@H](CO)O1` [DIDANOSINE], for which the Protection in the series with PBMC [2] is listed as 98%; with PBMC [5], 97%; in the series with PBMC [7] it was 96%; with PBMC [8], 98%; in the series with PBMC [9], 98%. The molecule also registered an IC50 with PBMC [6] of less than 5 µM.
